The source made the active and inactive calls. The rule behind the calls is not given here.
Tests used:
[1] = Cytotoxicity against human Hep2 cells assessed as cell viability at 50 ug/ml incubated for 24 hrs by MTS assay; type: functional; details: HEp-2, 24 h, read-out: Activity
Method in brief: (§1)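 Cells were held at 37 °C, 5% CO2 in humid air. HEp-2 (5 x 10³/well) and HCT-8 (7 x 10³/well) grew in DMEM + 10% heat-inactivated FBS and got compound (binary dilutions) 24 h after seeding. THP-1 (5 x 10³ cells, RPMI-1640 + 10% FBS) were added directly to the dilutions. Exposure lasted 24 h. MTS (CellTiter 96 AQueous One) read-out was absorbance at 490 nm.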

[2] = Cytotoxicity against human Hep2 cells assessed as cell viability at 25 ug/ml incubated for 24 hrs by MTS assay; type: functional; details: HEp-2, 24 h, read-out: Activity; method in brief: as §1
HEp-2 [3] = experiment: Reduction in XIAP levels in human Hep2 cells at 50 ug/ml incubated for 24 hrs by protein array method; type: functional, cell-based
HEp-2 [4] = experiment: Increase in TRAIL-R1 protein expression in human Hep2 cells at 50 ug/ml incubated for 24 hrs by protein array method; type: functional, cell-based
HEp-2 [5] = experiment: Induction of cell cycle arrest in human Hep2 cells assessed accumulation at G2/M phase at 10 ug/ml incubated for 24 hrs by propidium iodide staining based flow cytometry (reference value: 7.82%); type: functional
THP-1 [6] = experiment: Cytotoxicity against human THP1 cells assessed as cell viability at 50 ug/ml incubated for 24 hrs by MTS assay; type: functional; details: THP-1, 24 h, read-out: Activity; method in brief: as §1
HEp-2 [7] = experiment: Reduction in c-IAP2 levels in human Hep2 cells at 50 ug/ml incubated for 24 hrs by protein array method; type: functional, cell-based
HEp-2 [8] = experiment: Increase in cyclin B gene expression in human Hep2 cells at 10 ug/ml incubated for 24 hrs by real-time PCR method; type: functional, cell-based
Method in brief: (§2)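 HEp-2 cells were treated 24 h at 10 or 50 µg/mL. Total RNA was extracted with Trizol, and 2 µg was reverse-transcribed. 50 ng cDNA went into TaqMan real-time PCR with beta-actin as endogenous control. Relative expression was calculated by the ∆∆CT method. Each experiment was run three times.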

[9] = Cytotoxicity against human Hep2 cells assessed as cell viability at 12.5 ug/ml incubated for 24 hrs by MTS assay; type: functional; details: HEp-2, 24 h, read-out: Activity; method in brief: as §1
[10] = Reduction in PRKAA2 gene expression in human Hep2 cells at 10 ug/ml incubated for 24 hrs by real-time PCR method; type: functional, cell-based; details: HEp-2; method in brief: as §2
HEp-2 [11] = experiment: Induction of cell cycle arrest in human Hep2 cells assessed accumulation at G0/G1 phase at 10 ug/ml incubated for 24 hrs by propidium iodide staining based flow cytometry (reference value: 74.51%); type: functional
HEp-2 [12] = experiment: Reduction in survivin protein levels in human Hep2 cells at 50 ug/ml incubated for 24 hrs by protein array method; type: functional, cell-based
HEp-2 [13] = experiment: Reduction in pro-caspase-3 levels in human Hep2 cells at 50 ug/ml incubated for 24 hrs by protein array method; type: functional, cell-based
HEp-2 [14] = experiment: Increase in caspase-8 levels in human Hep2 cells at 50 ug/ml incubated for 24 hrs by protein array method; type: functional, cell-based
HEp-2 [15] = experiment: Increase in TRAIL-R2 protein expression in human Hep2 cells at 50 ug/ml incubated for 24 hrs by protein array method; type: functional, cell-based
HEp-2 [16] = experiment: Reduction in HSP70 protein levels in human Hep2 cells at 50 ug/ml incubated for 24 hrs by protein array method; type: functional, cell-based
HEp-2 [17] = experiment: Induction of cell cycle arrest in human Hep2 cells assessed accumulation at S phase at 50 ug/ml incubated for 24 hrs by propidium iodide staining based flow cytometry (reference value: 21.06%); type: functional
HEp-2 [18] = experiment: Increase in cyclin B gene expression in human Hep2 cells at 50 ug/ml incubated for 24 hrs by real-time PCR method; type: functional, cell-based; method in brief: as §2
HEp-2 [19] = experiment: Induction of cell cycle arrest in human Hep2 cells assessed accumulation at S phase at 10 ug/ml incubated for 24 hrs by propidium iodide staining based flow cytometry (reference value: 21.06%); type: functional
[20] = Reduction in PRKAA1 gene expression in human Hep2 cells at 10 ug/ml incubated for 24 hrs by real-time PCR method; type: functional, cell-based; details: HEp-2; method in brief: as §2
[21] = Cytotoxicity against human HCT8 cells assessed as cell viability at 50 ug/ml incubated for 24 hrs by MTS assay; type: functional; details: HCT-8, 24 h, read-out: Activity; method in brief: as §1
THP-1 [22] = experiment: Cytotoxicity against human THP1 cells assessed as cell viability at 25 ug/ml incubated for 24 hrs by MTS assay; type: functional; details: THP-1, 24 h, read-out: Activity; method in brief: as §1
HCT-8 [23] = experiment: Induction of apoptosis in human HCT8 cells assessed early apoptosis level at 50 ug/ml incubated for 24 hrs by annexin V-FITC and propidium iodide staining based flow cytometry (reference value: 0.75%); type: functional
HEp-2 [24] = experiment: Induction of cell cycle arrest in human Hep2 cells assessed accumulation at G2/M phase incubated for 24 hrs by propidium iodide staining based flow cytometry; type: functional
HEp-2 [25] = experiment: Increase in PRKAA1 gene expression in human Hep2 cells at 50 ug/ml incubated for 24 hrs by real-time PCR method; type: functional, cell-based; method in brief: as §2
HCT-8 [26] = experiment: Induction of apoptosis in human HCT8 cells assessed necrosis level at 50 ug/ml incubated for 24 hrs by annexin V-FITC and propidium iodide staining based flow cytometry (reference value: 1.12%); type: functional
HCT-8 [27] = experiment: Induction of apoptosis in human HCT8 cells assessed viable cells level at 50 ug/ml incubated for 24 hrs by annexin V-FITC and propidium iodide staining based flow cytometry (reference value: 93.3%); type: functional
HEp-2 [28] = experiment: Reduction in c-IAP1 levels in human Hep2 cells at 50 ug/ml incubated for 24 hrs by protein array method; type: functional, cell-based
HEp-2 [29] = experiment: Increase in FADD protein expression in human Hep2 cells at 50 ug/ml incubated for 24 hrs by protein array method; type: functional, cell-based
[30] = Cytotoxicity against human HCT8 cells assessed as cell viability at 25 ug/ml incubated for 24 hrs by MTS assay; type: functional; details: HCT-8, 24 h, read-out: Activity; method in brief: as §1
HEp-2 [31] = experiment: Increase in PRKAA2 gene expression in human Hep2 cells at 50 ug/ml incubated for 24 hrs by real-time PCR method; type: functional, cell-based; method in brief: as §2
HEp-2 [32] = experiment: Increase in cleaved-caspase-3 levels in human Hep2 cells at 50 ug/ml incubated for 24 hrs by protein array method; type: functional, cell-based
HEp-2 [33] = experiment: Induction of cell cycle arrest in human Hep2 cells assessed accumulation at G2/M phase at 50 ug/ml incubated for 24 hrs by propidium iodide staining based flow cytometry (reference value: 7.82%); type: functional
HEp-2 [34] = experiment: Increase in Fas/TNFRSF6 protein expression in human Hep2 cells at 50 ug/ml incubated for 24 hrs by protein array method; type: functional, cell-based
HEp-2 [35] = experiment: Induction of apoptosis in human Hep2 cells assessed as increase in p53 S15/S46/S392 phosphorylation level at 50 ug/ml incubated for 24 hrs by protein array method; type: functional, cell-based
HCT-8 [36] = experiment: Induction of apoptosis in human HCT8 cells assessed late apoptosis level at 50 ug/ml incubated for 24 hrs by annexin V-FITC and propidium iodide staining based flow cytometry (reference value: 4.8%); type: functional
HEp-2 [37] = experiment: Induction of cell cycle arrest in human Hep2 cells assessed accumulation at G0/G1 phase at 50 ug/ml incubated for 24 hrs by propidium iodide staining based flow cytometry (reference value: 74.51%); type: functional
THP-1 [38] = experiment: Cytotoxicity against human THP1 cells assessed as cell viability at 12.5 ug/ml incubated for 24 hrs by MTS assay; type: functional; details: THP-1, 24 h, read-out: Activity; method in brief: as §1
[39] = Cytotoxicity against human HCT8 cells assessed as cell viability at 12.5 ug/ml incubated for 24 hrs by MTS assay; type: functional; details: HCT-8, 24 h, read-out: Activity; method in brief: as §1
HEp-2 [40] = experiment: Reduction in HSP27 protein levels in human Hep2 cells at 50 ug/ml incubated for 24 hrs by protein array method; type: functional, cell-based
HEp-2 [41] = experiment: Reduction in livin protein levels in human Hep2 cells at 50 ug/ml incubated for 24 hrs by protein array method; type: functional, cell-based

## Cn1cc(C(=O)NC(=S)Nc2cccc(Br)c2)cn1
[1]
  viability at 50 µg/mL: 70%
[2]
  viability at 25 µg/mL: 82%
HEp-2 [3]
  Activity: Active
HEp-2 [4]
  Activity: Active
HEp-2 [5]
  Activity: 18.43%
THP-1 [6]
  viability at 50 µg/mL: 32%
HEp-2 [7]
  Activity: Active
HEp-2 [8]
  Activity: Active
[9]
  viability at 12.5 µg/mL: 100%
[10]
  Activity: Active
HEp-2 [11]
  Activity: 66.12%
HEp-2 [12]
  Activity: Active
HEp-2 [13]
  Activity: Active
HEp-2 [14]
  Activity: Active
HEp-2 [15]
  Activity: Active
HEp-2 [16]
  Activity: Active
HEp-2 [17]
  Activity: 34.7%
HEp-2 [18]
  Activity: Active
HEp-2 [19]
  Activity: 20.85%
[20]
  Activity: Active
[21]
  viability at 50 µg/mL: 78.2%
THP-1 [22]
  viability at 25 µg/mL: 55.8%
HCT-8 [23]
  Activity: 7.07%
HEp-2 [24]
  Activity: Dose-dependent effect
HEp-2 [25]
  Activity: Active
HCT-8 [26]
  Activity: 7.58%
HCT-8 [27]
  Activity: 78.2%
HEp-2 [28]
  Activity: Active
HEp-2 [29]
  Activity: Active
[30]
  viability at 25 µg/mL: 89.8%
HEp-2 [31]
  Activity: Active
HEp-2 [32]
  Activity: Active
HEp-2 [33]
  Activity: 52.33%
HEp-2 [34]
  Activity: Active
HEp-2 [35]
  Activity: Active
HCT-8 [36]
  Activity: 7.11%
HEp-2 [37]
  Activity: 15.4%
THP-1 [38]
  viability at 12.5 µg/mL: 77%
[39]
  viability at 12.5 µg/mL: 94%
HEp-2 [40]
  Activity: Active
HEp-2 [41]
  Activity: Active

Reference: ChEMBL document CHEMBL3603756, “Synthesis and apoptotic activity of new pyrazole derivatives in cancer cell lines” (2015)
